The whole screen tested about 360,000 compounds, of which about 740 (0.21%) were called active. What follows is part of a selection rich in actives, with near analogues and random picks from the rest. Unmarked numbers belong to inactive results.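 The calls were made as follows: active = mean lysis activity across replicates of at least 80%, whatever share of replicates individually reach that level; inactive = mean lysis activity below 80%.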

The test in a line: Cryptococcus neoformans cell lysis inducers, primary screen, AK release luminescence, single concentration (AID 651654). As to conditions: C. neoformans lysis, adenylate kinase release luminescence, 4 h; at 15 µM; hits give high values; normalised: neutral wells 0, clomiphene wells 100. The procedure, abridged: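 Assay system: C. neoformans cells. Amount: yeast cell density of 5 × 10^6 cells/mL. Technique: AK luminescence. Buffer or medium: YPD. Times: static 4 h at 37 °C with compound, 1 h detection. Dosing: single-point compound dose. Read-out: lysis from increased AK signal.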
Consider `CNC[C@H]1Oc2ccc(NS(=O)(=O)c3ccc(F)cc3)cc2C(=O)N([C@@H](C)CO)C[C@@H]1C`, for which the lysis activity is 3.02%.

Take `CCC(=O)Nc1ccc2c(c1)C(=O)N(C)C[C@H](OC)[C@H](C)CN(Cc1ccccc1F)[C@H](C)CO2`: the lysis activity is 3.58%. In the case of `COc1ccccc1-c1ccc2n(c1=O)C[C@@H]1[C@@H](CO)[C@H](C(=O)NCc3ccccc3Cl)N[C@H]21`, the lysis activity is -0.428%.

`Cc1cccc(S(=O)(=O)N2CC[C@@H]3[C@H]2c2cc(C#Cc4ccc(F)cc4)ccc2N[C@@H]3CO)c1`: the lysis activity was -3.22%. Under `COC(=O)C[C@@H]1C[C@H]2c3cc(NC(=O)Nc4ccc(F)cc4)ccc3O[C@H]2[C@@H](CO)O1` stands -7.03%. Under `CO[C@@H]1CN(C)C(=O)c2cc(NC(=O)c3ccno3)ccc2OC[C@@H](C)N(S(C)(=O)=O)C[C@@H]1C` stands 0.04%; under `C[C@@H]1CCCCO[C@H](CN(C)C)[C@H](C)CN([C@@H](C)CO)C(=O)c2cc(NS(=O)(=O)c3cn(C)cn3)ccc2O1`, -0.536%. For `CCN1[C@@H]2c3ccc(C4=CCCC4)c(=O)n3C[C@@H]2[C@@H](CO)[C@@H]1C(=O)NCc1ccccn1`, the lysis activity is 1.37%. On to `Cc1ccc(-c2cnc3c(c2)C(=O)N([C@@H](C)CO)C[C@H](C)[C@H](CN(C)C(=O)c2cccnc2)O3)cc1`, for which the lysis activity was -0.96%. In the case of `C[C@H]1CN([C@@H](C)CO)C(=O)c2ccccc2-c2ccccc2CO[C@H]1CN(C)S(=O)(=O)c1ccccc1C#N`, the lysis activity was 1.59%. Under `C/C=C/c1ccc2c(c1)O[C@@H](CN(C)S(=O)(=O)c1ccc(F)cc1)[C@@H](C)CN([C@H](C)CO)S2(=O)=O` stands 3%; under `CC(C)NC(=O)N[C@@H]1C=C[C@@H](CC(=O)N2CCCCC2)O[C@@H]1CO`, 1.39%. Under `COc1cccc(S(=O)(=O)N[C@H]2CC[C@@H](CC(=O)NCc3ccc(F)cc3)O[C@@H]2CO)c1` stands 3.95%; under `COc1cccc(NC(=O)N2CC[C@@H]3[C@@H](CO)N(C)c4ccc(-c5cccc(F)c5)cc4[C@@H]32)c1`, -11.2%; under `CO[C@@H]1CN(C)C(=O)c2ccc(NC(=O)Nc3c(C)noc3C)cc2OC[C@@H](C)NC[C@H]1C`, -0.469%. Under `CCCNC(=O)[C@@H]1[C@@H](CO)[C@@H]2Cn3c(cccc3=O)[C@H]1N2C(=O)C1CC1` stands 1.83%.

Regarding `O=C(C[C@@H]1C[C@H]2c3cc(NC(=O)C4CCOCC4)ccc3O[C@H]2[C@@H](CO)O1)NCCN1CCCCC1`, the lysis activity was 60.8%.

The values above are taken from PubChem BioAssay AID651654 (Broad Institute, 2012).
